Measurements published in ChEMBL document CHEMBL4373696, “Probing the Existence of a Metastable Binding Site at the β2-Adrenergic Receptor with Homobivalent Bitopic Ligands” (J Med Chem, 2019).

Columns and labels:
[1] = target: T1, Beta-1 adrenergic receptor (Homo sapiens, UniProt P08588); assay: Displacement of [3H]DHA from beta1 adrenergic receptor (unknown origin) stably expressed in HEK293 cell membranes measured after 90 mins by scintillation counting analysis
[2] = target: T2, Beta-2 adrenergic receptor (Homo sapiens, UniProt P07550); assay: Antagonist activity at beta2 adrenergic receptor (unknown origin) stably expressed in HEK293 cell membranes assessed as inhibition of isoproterenol-induced cAMP production preincubated for 15 mins followed by isoproterenol addition and measured after 30 mins by TR-FRET assay; format: functional, cell-based
T2 sequence (P07550 whole entry): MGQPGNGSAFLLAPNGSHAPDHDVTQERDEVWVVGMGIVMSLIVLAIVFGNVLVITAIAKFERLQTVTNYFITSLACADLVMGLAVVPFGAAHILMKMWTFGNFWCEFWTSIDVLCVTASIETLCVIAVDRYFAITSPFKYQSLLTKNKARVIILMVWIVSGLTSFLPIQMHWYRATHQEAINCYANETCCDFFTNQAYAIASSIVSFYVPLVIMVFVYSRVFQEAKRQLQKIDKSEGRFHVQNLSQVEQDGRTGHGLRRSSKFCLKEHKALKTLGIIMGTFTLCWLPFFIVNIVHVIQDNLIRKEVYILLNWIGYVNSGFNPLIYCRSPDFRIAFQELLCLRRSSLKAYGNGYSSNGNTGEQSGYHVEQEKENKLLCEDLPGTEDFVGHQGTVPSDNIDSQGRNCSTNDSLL

Homo sapiens [3] = species on record: Homo sapiens; assay: Selectivity ratio of Ki for displacement of [3H]DHA from beta1 adrenergic receptor (unknown origin) stably expressed in HEK293 cell membranes to displacement of [3H]DHA from beta2 adrenergic receptor (unknown origin) stably expressed in HEK293 cell membranes
[4] = target: T2, Beta-2 adrenergic receptor; assay: Displacement of [3H]DHA from beta2 adrenergic receptor (unknown origin) stably expressed in HEK293 cell membranes measured after 90 mins by scintillation counting analysis
[5] = target: T2, Beta-2 adrenergic receptor; assay: Antagonist activity at beta2 adrenergic receptor (unknown origin) expressed in HEK293 cell assessed as inhibition of isoproterenol-induced cAMP production preincubated for 15 mins followed by isoproterenol addition and measured after 15 mins; format: functional, cell-based
[6] = target: T1, Beta-1 adrenergic receptor; assay: Antagonist activity at beta1 adrenergic receptor (unknown origin) stably expressed in HEK293 cell membranes assessed as inhibition of isoproterenol-induced cAMP production preincubated for 15 mins followed by isoproterenol addition and measured after 30 mins by TR-FRET assay; format: cell-based
Outline: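 Membranes from HEK293 cells stably overexpressing β1AR; ligand's blockade of isoproterenol-stimulated cAMP production measured; pIC50 as mean ± SEM from 3-8 independent experiments run in duplicate.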

Homo sapiens [7] = species on record: Homo sapiens; assay: Selectivity ratio of IC50 for antagonist activity at beta1 adrenergic receptor (unknown origin) stably expressed in HEK293 cell membranes to IC50 for antagonist activity at beta2 adrenergic receptor (unknown origin) stably expressed in HEK293 cell membranes; format: cell-based

T1 sequence (P08588 whole entry): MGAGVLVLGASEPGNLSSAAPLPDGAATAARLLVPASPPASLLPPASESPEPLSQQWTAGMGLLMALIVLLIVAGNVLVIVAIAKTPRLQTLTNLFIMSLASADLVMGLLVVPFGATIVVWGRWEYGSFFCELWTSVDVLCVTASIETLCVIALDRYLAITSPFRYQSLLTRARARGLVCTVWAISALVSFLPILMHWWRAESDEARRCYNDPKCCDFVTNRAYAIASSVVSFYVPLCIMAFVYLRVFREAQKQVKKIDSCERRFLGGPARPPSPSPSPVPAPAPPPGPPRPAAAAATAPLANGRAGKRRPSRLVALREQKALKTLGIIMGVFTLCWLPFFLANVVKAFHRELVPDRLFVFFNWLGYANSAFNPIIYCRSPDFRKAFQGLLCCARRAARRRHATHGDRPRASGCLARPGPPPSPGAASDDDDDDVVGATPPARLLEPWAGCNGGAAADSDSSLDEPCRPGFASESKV

| Structure (SMILES) | Ki [1] [nM] | IC50 [2] [nM] | Ratio Ki (Homo sapiens [3]) | Ki ([4]; read-out: pKi (converted)) [nM] | IC50 [5] [nM] | IC50 [6] [nM] | Ratio IC50 (Homo sapiens [7]) | Ki [4] [nM] |
| --- | --- | --- | --- | --- | --- | --- | --- | --- |
| CC(C)NC[C@H](O)COc1ccccc1CCCCCCCCCCCCc1ccccc1OC[C@@H](O)CNC(C)C | 1.26 | 6.92 | 1.1 | 1.15 | 25.7 | 13.8 | 2 |  |
| CC(C)NC[C@H](O)COc1ccccc1CCCNC(=O)NCCCc1ccccc1OC[C@@H](O)CNC(C)C | 44.7 | 7.59 | 38 | 1.17 | 1.58 | 372 | 49.2 | 1.91 |
| CC(C)NC[C@H](O)COc1ccccc1CCCC(=O)NCCNC(=O)CCCc1ccccc1OC[C@@H](O)CNC(C)C | 8.91 | 6.61 | 11.8 | 0.759 | 1.55 | 26.3 | 4 | 1.29 |
| CC(C)NC[C@H](O)COc1ccccc1CCCCCCc1ccccc1OC[C@@H](O)CNC(C)C | 6.46 | 3.8 | 6.76 | 0.955 | 3.24 | 27.5 | 7.2 |  |
| CC(C)NC[C@H](O)COc1ccccc1CCn1cc(CNCc2cn(CCc3ccccc3OC[C@@H](O)CNC(C)C)nn2)nn1 | 2.88 | 4.68 | 3.24 | 0.891 | 2.04 | 19.5 | 4.2 |  |
| CCCC(=O)NCCNC(=O)CCCc1ccccc1OC[C@@H](O)CNC(C)C |  | 64.6 |  |  |  |  |  |  |
| CC(C)NC[C@H](O)COc1ccccc1CCCNC(=O)NCCCc1ccccc1 |  | 14.1 |  |  |  |  |  |  |
| CC(C)NC[C@H](O)COc1ccccc1-n1cc(CNCc2cn(-c3ccccc3OC[C@@H](O)CNC(C)C)nn2)nn1 | 479 | 170 | 12.3 | 38.9 | 12 | 3630 | 21.4 |  |
| CC(C)NC[C@H](O)COc1ccccc1CCCn1cc(CNCc2cn(CCCc3ccccc3OC[C@@H](O)CNC(C)C)nn2)nn1 | 1.1 | 2.88 | 2.51 | 0.437 | 1.2 | 4.68 | 1.6 |  |
| CC(C)NC[C@H](O)COc1ccccc1OCCOCCOc1ccccc1OC[C@@H](O)CNC(C)C |  | 46.8 |  |  |  | 234 | 5 |  |
| CC(C)NC[C@H](O)COc1ccccc1CCNC(=O)NCCc1ccccc1OC[C@@H](O)CNC(C)C | 19.5 | 16.2 | 5.62 | 3.47 | 2.19 | 126 | 7.7 |  |
| CC(C)NC[C@H](O)COc1ccccc1CCCCCNC(=O)NCCCCCc1ccccc1OC[C@@H](O)CNC(C)C |  | 1.74 |  |  |  | 5.62 | 3.2 |  |
| CC(C)NC[C@H](O)COc1ccccc1CCCCCCCCCCc1ccccc1OC[C@@H](O)CNC(C)C | 1.82 | 3.8 | 1.2 | 1.51 | 13.8 | 11.2 | 2.9 |  |
| CC(C)NC[C@H](O)COc1ccccc1CC(=O)NCCNC(=O)Cc1ccccc1OC[C@@H](O)CNC(C)C | 2570 | 2630 | 5.5 | 468 | 214 | 11000 | 4.1 |  |
| CC(C)NC[C@H](O)COc1ccccc1CCC(=O)NCCCNC(=O)CCc1ccccc1OC[C@@H](O)CNC(C)C |  | 8.32 |  |  |  | 1780 | 214 |  |
| CC(C)NC[C@H](O)COc1ccccc1CCCCNC(=O)NCCCCc1ccccc1OC[C@@H](O)CNC(C)C | 3.98 | 1.58 | 10.5 | 0.38 | 1.78 | 14.5 | 9.2 |  |
| CC(C)NC[C@H](O)COc1ccccc1Cn1cc(CNCc2cn(Cc3ccccc3OC[C@@H](O)CNC(C)C)nn2)nn1 | 83.2 | 64.6 | 5.37 | 15.5 | 6.31 | 490 | 7.6 |  |
| CC(C)NC[C@H](O)COc1ccccc1OCCOCCOCCOc1ccccc1OC[C@@H](O)CNC(C)C |  | 74.1 |  |  |  | 97.7 | 1.3 |  |
| CCCNC(=O)NCCCc1ccccc1OC[C@@H](O)CNC(C)C |  | 85.1 |  |  |  |  |  |  |
| CC(C)NC[C@@H](O)COc1ccccc1CCCC(=O)NCCNC(=O)CCCc1ccccc1OC[C@H](O)CNC(C)C |  | 214 |  |  |  | 4470 | 20.9 |  |
| COc1ccccc1CCCC(=O)NCCNC(=O)CCCc1ccccc1OC[C@@H](O)CNC(C)C |  | 3.89 |  |  |  |  |  |  |
| COc1ccccc1CCCNC(=O)NCCCc1ccccc1OC[C@@H](O)CNC(C)C |  | 13.8 |  |  |  |  |  |  |
| CC(C)NC[C@H](O)COc1ccccc1CCCC(=O)NCCCCNC(=O)CCCc1ccccc1OC[C@@H](O)CNC(C)C |  | 11.2 |  |  |  | 182 | 16.2 |  |
| CC(C)NC[C@H](O)COc1ccccc1CCCCCCCCc1ccccc1OC[C@@H](O)CNC(C)C | 4.17 | 2.34 | 5.25 | 0.794 | 5.25 | 20 | 8.6 |  |
| CC(C)NC[C@H](O)COc1ccccc1CCC(=O)NCCNC(=O)CCc1ccccc1OC[C@@H](O)CNC(C)C | 269 | 75.9 | 22.9 | 11.7 | 3.31 | 2040 | 26.5 |  |
| CC(C)NC[C@H](O)COc1ccccc1CCCC(=O)NCCNC(=O)CCCc1ccccc1 |  | 5.89 |  |  |  |  |  |  |
| CC(C)NC[C@H](O)COc1ccccc1CCCC(=O)NCCCNC(=O)CCCc1ccccc1OC[C@@H](O)CNC(C)C |  | 6.46 |  |  |  | 28.2 | 4.3 |  |
